This is an account of results in ChEMBL document CHEMBL1949537, “Structure-activity studies on the anti-proliferation activity of ajoene analogues in WHCO1 oesophageal cancer cells” (Eur J Med Chem, 2012).

Structures are written as SMILES. Calls of active or inactive are those of the source. The rule behind the calls is not given here.

Test [1] can be described thus: Antiproliferative activity against human WHCO1 cells after 48 hrs by MTT assay. Conditions: WHCO1, 48 h. Format: functional, cell-based. The method, boiled down: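 WHCO1 cells (oesophageal SCC line) kept in DMEM with 10% FBS, no antibiotics, 37 °C, 5% CO2. Seeded 2 × 10^3 cells/well, dosed next day at 0.5–200 µM in 0.1% DMSO final; DMSO-only controls. After 48 h, MTT added for 4 h, then SLS/HCl overnight, A595 read. IC50 from variable-slope sigmoidal fit; mean ± SD of three independent determinations.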

The nature of test [2]: Induction of cell cycle arrest in human WHCO1 cells assessed as G0/G1 phase cells at 10 uM after 16 hrs by flow cytometry (reference value: 29.2 +/- 5.2%). Format: functional.
For test [3], the system named is WHCO1. Nature of the test: Growth inhibition of human WHCO1 cells at 34 uM after 6 days by Roche xCelligence method. Type of test: functional, cell-based. In a few lines: (§1)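 Real-time impedance (xCelligence) of WHCO1 cells seeded at 5000/well. Compound added 24 h after plating in 0.1% DMSO at 34, 100 or 113 µM; DMSO-only controls. Growth then tracked continuously for a further six days. Each curve is the average of three replicates.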

Test [4] can be described thus: Induction of cell cycle arrest in human WHCO1 cells assessed as G2/M phase cells at 10 uM after 16 hrs by flow cytometry (reference value: 25.5 +/- 3.7%). Format: functional.
Test [5] is described as follows: Induction of cell cycle arrest in human WHCO1 cells assessed as S phase cells at 10 uM after 16 hrs by flow cytometry (reference value: 45.3 +/- 1.9%). Type of test: functional.
In test [6] the test system is WHCO1. Nature of the test: Growth inhibition of human WHCO1 cells at 10 uM up to 2 days by Roche xCelligence method. Conditions: in the assay text read “up to 5 days” for “up to 2 days”. Type of test: functional, cell-based. The method, boiled down:
(§2)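 xCelligence impedance monitoring of WHCO1 growth: 2500 cells/well, treated 24 h after plating with 10 µM compound in 0.1% DMSO. DMSO-only controls. Growth followed continuously as impedance; the system records for up to seven days.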

The test system of test [7] is WHCO1. Nature of the test: Induction of apoptosis in human WHCO1 cells at 10 uM after 16 hrs by Roche cell death ELISA method. Format: functional, cell-based. The method, boiled down:
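Quadruplicate wells of 5 × 10^3 WHCO1 cells dosed next day at 10 µM in 0.1% DMSO for 16 h; DMSO-only controls. Cytoplasmic fraction assayed for histone-associated DNA fragments by sandwich ELISA (anti-histone-biotin/anti-DNA-POD, 2 h at room temperature, ABTS 15 min). Absorbance read at 405 and 495 nm.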

Test [8] in a line: Ratio of Z-ajeone IC50 to compound IC50 for human WHCO1 cells. Type of test: functional.
A short description of test [9]: Induction of apoptosis in human WHCO1 cells assessed as caspase 3 activation using Ac-DEVD-AFC as substrate at 25 uM after 24 hrs by fluorimetry relative to control. Type of test: functional. In a few lines:
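WHCO1 cells (1.8 × 10^6) seeded in triplicate and dosed next day at 25 µM with 0.1% DMSO for 24 h. Controls received medium or 0.1% DMSO. Lysates captured on anti-caspase-3 coated wells for 1 h at 37 °C, then fluorogenic substrate added. Fluorescence (ex 390/em 505 nm) read at 0 and 120 min at 37 °C; activity is the ΔFU.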

The test system of test [10] is WHCO1. Nature of the test: Growth inhibition of human WHCO1 cells at 100 uM after 6 days by Roche xCelligence method. Format: functional, cell-based. The method, boiled down: as §1
For test [11], the system named is WHCO1. The test is described as follows: Growth inhibition of human WHCO1 cells at 10 uM up to 5 days by Roche xCelligence method. Format: functional, cell-based. In a few lines: as §2
Test [12] has as its system WHCO1. The test is described as follows: Growth inhibition of human WHCO1 cells at 113 uM after 6 days by Roche xCelligence method. Type of test: functional, cell-based. The method, boiled down:
as §1

In test [1], `C=CCSS/C=C\C[S+]([O-])CCCOCc1ccc(OC)cc1` (stereo not drawn) yielded an IC50 of 21 µM.

In the case of `O=c1[nH]cc(F)c(=O)[nH]1` [FLUOROURACIL], half-maximal inhibition in test [1] (IC50) was put at 7.9 µM.

For `COc1ccc(CS/C=C\C[S+]([O-])Cc2ccc(OC)cc2)cc1` (stereo not drawn), the Activity is 19.5% in test [2], 17.4% in [4] and 63.1% in test [5]. Also, the “growth inhibition (GI)” value in the test on WHCO1 [3] is “inactive”. In addition, in test [1], the IC50 was more than 200 µM.

Consider `C=CCSS/C=C/C[S+]([O-])CC=C` (stereo not drawn) [AJOENE], for which, in the test on WHCO1 [6], the “growth inhibition (GI)” value is “inactive”. This molecule also had an IC50 in test [1] of 39 µM.

The molecule `CCC[S+]([O-])C/C=C/SSC` (stereo not drawn) yielded an IC50 in test [1] of 28 µM.

`C=CCSS/C=C/C[S+]([O-])CCC` (stereo not drawn): the IC50 in test [1] was found to be 37 µM.

Take `C=CCSSC=CC[S+]([O-])Cc1ccc(OC)cc1` (mixture of isomers): the IC50 in test [1] was 7.4 µM.

Regarding `COc1ccc(CSCC=CSSCc2ccc(OC)cc2)cc1`, the outcome in the test with WHCO1 [7] was Active. In addition, the Activity was determined as 9.73% in test [2], 74.4% in test [4] and 15.9% in test [5]. Besides, in the test with WHCO1 [3], the “growth inhibition (GI)” value is “Active”. 0.7 µM corresponded to half-maximal inhibition in test [1] (IC50).

As to `C=CCSS/C=C\C[S+]([O-])CCCO` (stereo not drawn), in [1], the concentration for half-maximal inhibition (IC50) came to 38 µM.

Take `C=CCSS/C=C\C[S+]([O-])CC=C` (stereo not drawn) [(Z)-Ajoene]: in the test on WHCO1 [6], the “growth inhibition (GI)” value is “inactive”. In [1], this molecule yielded a half-maximal inhibitory concentration (IC50) of 25 µM.

As for `CCC[S+]([O-])C/C=C\SSC` (stereo not drawn), the midpoint of inhibition in test [1], the IC50, lay at 26 µM.

`CCCSS/C=C\C[S+]([O-])CCC` (stereo not drawn) registered an IC50 in [1] of 18 µM.

Consider `C=CCSS/C=C/C[S+]([O-])CCCOCc1ccc(OC)cc1` (stereo not drawn), for which the midpoint of inhibition in test [1], the IC50, lay at 18 µM.

`COc1ccc(CSSC=CC[S+]([O-])Cc2ccc(OC)cc2)cc1` (stereo not drawn): the outcome with WHCO1 [7] was Active. Moreover, the “Ratio IC50” value in test [8] is 12. Besides, the “fold change (FC)” value in test [9] turned out to be 3. The Activity was 8.03% in test [2], 78.6% in [4] and 13.5% in test [5]. Besides, the “growth inhibition (GI)” value in the test on WHCO1 [10] and in the test with WHCO1 [11] was “Active” each time. This molecule had a half-maximal inhibitory concentration (IC50) in test [1] of 2.1 µM.

Regarding `COc1ccc(CSSCCC[S+]([O-])Cc2ccc(OC)cc2)cc1` (stereo not drawn), in the test with WHCO1 [3], the “growth inhibition (GI)” value was “Active”. In addition, inhibition in test [1] was half-maximal at 16 µM (IC50).

For the molecule `C=CCSS/C=C/C[S+]([O-])CCCN1C(=O)c2ccccc2C1=O` (stereo not drawn), the IC50 in test [1] came to 68 µM.

With `C=CCSS/C=C\C[S+]([O-])CCC` (stereo not drawn), in test [1], it took 23 µM to reach half-maximal inhibition (IC50).

Take `C=CCSSC=CC[S+]([O-])Cc1ccccc1` (mixture of isomers): the IC50 in [1] came to 8.9 µM.

Regarding `C=CCSS/C=C\C[S+]([O-])CCCN1C(=O)c2ccccc2C1=O` (stereo not drawn), half-maximal inhibition in test [1] (IC50) was put at 33 µM.

As to `CCCSS/C=C/C[S+]([O-])CCC` (stereo not drawn), the IC50 in [1] was 24 µM.

For `COc1ccc(C[S+]([O-])CC=CSSCc2ccc(F)cc2)cc1` (mixture of isomers), inhibition in test [1] was half-maximal at 16 µM (IC50).

Regarding `COc1ccc(CSCCCSSCc2ccc(OC)cc2)cc1`, the “growth inhibition (GI)” value with WHCO1 [12] is “inactive”. Further, the IC50 in test [1] is more than 200 µM.

In test [1], `C=CCSSC=CC[S+]([O-])C(C)(C)C` (mixture of isomers) returned an IC50 of 23 µM.

With `C=CCSS/C=C/C[S+]([O-])CCCO` (stereo not drawn), the IC50 in test [1] worked out at 27 µM.

`COc1ccc(C[S+]([O-])CC=CSSCc2ccccc2)cc1` (mixture of isomers) came in with an IC50 in test [1] of 3.1 µM.

Regarding `COc1ccc(CSC=CCSCc2ccc(OC)cc2)cc1`, the “growth inhibition (GI)” value in the test on WHCO1 [12] was “inactive”. Moreover, the IC50 in test [1] was more than 200 µM.

`COc1ccc(CS/C=C/C[S+]([O-])Cc2ccc(OC)cc2)cc1` (stereo not drawn): the Activity in [2] is 21.5%; in test [4] it was 11.4%; in test [5], 67%. The “growth inhibition (GI)” value in the test on WHCO1 [3] is “inactive”. Moreover, the IC50 in test [1] was more than 200 µM.
